# Tested on: HEK-293T
# Assay: Multiplex assay against HEK293T;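 as to Population Tubulin-Different-Phenotype (%): share of the cells with healthy nuclei that show this phenotype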
# Format: toxicity, cell-based
# Settings: human
# Procedure, shortened: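 Phenotypes for tubulin, mitochondrial mass and membrane permeability are expressed as per cents of healthy-nucleus cells. Cells were stained live at seeding with Hoechst33342, BioTracker Green Microtubule Cytoskeleton Dye, MitoTracker Red and Annexin V Alexa Fluor 680, then imaged after compound addition on a CQ1 microscope at 37°C and 5% CO2. Machine-learning gating in CellPathfinder separated Hoechst high-intensity objects from normal cells, divided normal cells by nuclear state (healthy, pyknosed, fragmented) and divided pyknosed cells into mitotic or apoptotic.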
# [1] = 12 h, 1 µM, compound concentration 1 uM, replicate 1
# [2] = 12 h, 1 µM, compound concentration 1 uM, replicate 2
# [3] = 12 h, 10 µM, compound concentration 10 uM, replicate 1
# [4] = 12 h, 10 µM, compound concentration 10 uM, replicate 2
# [5] = 24 h, 1 µM, compound concentration 1 uM, replicate 1
# [6] = 24 h, 1 µM, compound concentration 1 uM, replicate 2
# [7] = 24 h, 10 µM, compound concentration 10 uM, replicate 1
# [8] = 24 h, 10 µM, compound concentration 10 uM, replicate 2
compound,measurement,setting,value
Cc1nc(N2CC[C@H](O)C2)ncc1-c1cc(C(F)(F)F)cc2[nH]ncc12,Population Apoptotic (%),[1],20%
same,Population Fragmented Nuclei (%),[1],9%
same,Population Healthy Nuclei (%),[1],70%
same,Population Hoechst High Intensity Objects (%),[1],7%
same,Population Membrane Permeable-Phenotype (%),[1],3%
same,Population Mitochondria Different-Phenotype (%),[1],7%
same,Population Mitotic Cells (%),[1],79%
same,Population Normal (%),[1],92%
same,Population Pyknosed Nuclei (%),[1],20%
same,Population Tubulin-Different-Phenotype (%),[1],5%
same,Total Cell Count,[1],628
same,Population Apoptotic (%),[2],8%
same,Population Fragmented Nuclei (%),[2],7%
same,Population Healthy Nuclei (%),[2],87%
same,Population Hoechst High Intensity Objects (%),[2],2%
same,Population Membrane Permeable-Phenotype (%),[2],1%
same,Population Mitochondria Different-Phenotype (%),[2],10%
same,Population Mitotic Cells (%),[2],91%
same,Population Normal (%),[2],97%
same,Population Pyknosed Nuclei (%),[2],4%
same,Population Tubulin-Different-Phenotype (%),[2],9%
same,Total Cell Count,[2],1293
same,Population Apoptotic (%),[3],24%
same,Population Fragmented Nuclei (%),[3],11%
same,Population Healthy Nuclei (%),[3],70%
same,Population Hoechst High Intensity Objects (%),[3],9%
same,Population Membrane Permeable-Phenotype (%),[3],4%
same,Population Mitochondria Different-Phenotype (%),[3],4%
same,Population Mitotic Cells (%),[3],75%
same,Population Normal (%),[3],90%
same,Population Pyknosed Nuclei (%),[3],18%
same,Population Tubulin-Different-Phenotype (%),[3],3%
same,Total Cell Count,[3],699
same,Population Apoptotic (%),[4],5%
same,Population Fragmented Nuclei (%),[4],7%
same,Population Healthy Nuclei (%),[4],88%
same,Population Hoechst High Intensity Objects (%),[4],1%
same,Population Membrane Permeable-Phenotype (%),[4],1%
same,Population Mitochondria Different-Phenotype (%),[4],8%
same,Population Mitotic Cells (%),[4],94%
same,Population Normal (%),[4],98%
same,Population Pyknosed Nuclei (%),[4],4%
same,Population Tubulin-Different-Phenotype (%),[4],4%
same,Total Cell Count,[4],1684
same,Population Apoptotic (%),[5],22%
same,Population Fragmented Nuclei (%),[5],7%
same,Population Healthy Nuclei (%),[5],79%
same,Population Hoechst High Intensity Objects (%),[5],5%
same,Population Membrane Permeable-Phenotype (%),[5],5%
same,Population Mitochondria Different-Phenotype (%),[5],4%
same,Population Mitotic Cells (%),[5],77%
same,Population Normal (%),[5],94%
same,Population Pyknosed Nuclei (%),[5],12%
same,Population Tubulin-Different-Phenotype (%),[5],11%
same,Total Cell Count,[5],702
same,Population Apoptotic (%),[6],3%
same,Population Fragmented Nuclei (%),[6],17%
same,Population Hoechst High Intensity Objects (%),[6],2%
same,Population Membrane Permeable-Phenotype (%),[6],4%
same,Population Mitochondria Different-Phenotype (%),[6],3%
same,Population Mitotic Cells (%),[6],96%
same,Population Normal (%),[6],97%
same,Population Pyknosed Nuclei (%),[6],2%
same,Population Tubulin-Different-Phenotype (%),[6],14%
same,Total Cell Count,[6],1975
same,Population Apoptotic (%),[7],28%
same,Population Fragmented Nuclei (%),[7],10%
same,Population Healthy Nuclei (%),[7],80%
same,Population Hoechst High Intensity Objects (%),[7],5%
same,Population Membrane Permeable-Phenotype (%),[7],12%
same,Population Mitochondria Different-Phenotype (%),[7],1%
same,Population Mitotic Cells (%),[7],71%
same,Population Normal (%),[7],94%
same,Population Pyknosed Nuclei (%),[7],9%
same,Population Tubulin-Different-Phenotype (%),[7],6%
same,Total Cell Count,[7],840
same,Population Apoptotic (%),[8],6%
same,Population Fragmented Nuclei (%),[8],21%
same,Population Healthy Nuclei (%),[8],75%
same,Population Hoechst High Intensity Objects (%),[8],2%
same,Population Membrane Permeable-Phenotype (%),[8],5%
same,Population Mitotic Cells (%),[8],93%
same,Population Normal (%),[8],97%
same,Population Pyknosed Nuclei (%),[8],2%
same,Population Tubulin-Different-Phenotype (%),[8],5%
same,Total Cell Count,[8],2845

# From ChEMBL document CHEMBL4689842, “EUbOPEN Chemogenomics Library wave 1” (2021)
